# In ChEMBL document CHEMBL2331102 (Bioorg Med Chem, 2013):
# Active and inactive are the calls of the source. No cut-off for these calls is given here.
# Legend:
# Trypanosoma cruzi [1] = assay: Antitrypanosomal activity against Trypanosoma cruzi Tulahuen TcVI infected in Swiss mouse model of Chagas disease assessed as increase in host survival at 100 mg/kg once daily for 5 consecutive days through oral gavage starting on day 8 post infection measured 14 days post infection; format: functional, organism-based; parameters: dose 100 mg/kg
# Procedure, shortened: (§1)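 Female Swiss mice (n = 5 per group) were infected with 25,000 blood-form T. cruzi Tulahuen TcVI trypomastigotes and dosed orally by gavage once daily for 5 days from day 8 pi.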
# Trypanosoma cruzi [2] = assay: Antitrypanosomal activity against Trypanosoma cruzi Tulahuen TcVI infected in Swiss mouse model of Chagas disease assessed as increase in host survival at 50 mg/kg once daily for 5 consecutive days through oral gavage starting on day 8 post infection measured 14 days post infection; format: functional, organism-based; parameters: dose 50 mg/kg; procedure, shortened: as §1
# Trypanosoma cruzi [3] = assay: Antitrypanosomal activity against Trypanosoma cruzi Tulahuen TcVI infected in Swiss mouse model of Chagas disease assessed as decrease in blood parasitemia level at 100 mg/kg once daily for 5 consecutive days through oral gavage starting on day 8 post infection measured 14 days post infection; format: functional
# Procedure, shortened: (§2)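 Female Swiss mice (n = 5 per group) were infected with 25,000 blood-form T. cruzi Tulahuen TcVI trypomastigotes. From day 8 post-infection, they received once-daily oral gavage for 5 consecutive days. Blood trypomastigotes/mL were counted on days 8, 9, 12 and 14 pi, and efficacy was taken as decreased parasitemia versus vehicle-treated mice on day 14.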
# Trypanosoma cruzi [4] = assay: Antitrypanosomal activity against Trypanosoma cruzi Tulahuen TcVI infected in Swiss mouse model of Chagas disease assessed as decrease in blood parasitemia level at 50 mg/kg once daily for 5 consecutive days through oral gavage starting on day 8 post infection measured 14 days post infection; format: functional; procedure, shortened: as §2
# L6 = assay: Cytotoxicity against rat L6 cells after 72 hrs by Alamar Blue assay; format: cell-based; conditions: L6, 72 h
# Procedure, shortened: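 Counter-screen for cytotoxicity in uninfected L6 rat skeletal muscle myoblasts, with IC50 recorded in µM.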
# Trypanosoma cruzi [5] = assay: Antitrypanosomal activity against Trypanosoma cruzi Tulahuen TcVI extracellular trypomastigotes forms transfected with beta-galactosidase gene infected in rat L6 cells assessed as inhibition of parasite growth after 4 days; format: functional, organism-based; conditions: L6, 96 h
# Procedure, shortened: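 L6 rat skeletal myoblasts were infected with extracellular trypomastigotes of β-galactosidase-transfected T. cruzi Tulahuen TcVI. After 48 h to establish infection, compound was added and incubation continued 4 days, exposing trypomastigote and intracellular amastigote forms.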
# Trypanosoma cruzi [6] = assay: Antitrypanosomal activity against Trypanosoma cruzi Tulahuen TcVI infected in Swiss mouse model of Chagas disease assessed as increase in host survival at 20 mg/kg once daily for 5 consecutive days through oral gavage starting on day 8 post infection measured 14 days post infection; format: functional, organism-based; parameters: dose 20 mg/kg; procedure, shortened: as §1
# Trypanosoma cruzi [7] = assay: Antitrypanosomal activity against Trypanosoma cruzi Tulahuen TcVI infected in Swiss mouse model of Chagas disease assessed as decrease in blood parasitemia level at 20 mg/kg once daily for 5 consecutive days through oral gavage starting on day 8 post infection measured 14 days post infection; format: functional; procedure, shortened: as §2
# Mus musculus [8] = assay: AUC (0 to 7.5 hrs) in Swiss mouse at 50 mg/kg, po; format: ADME, organism-based, Plasma; parameters: time < 7.5 hr, dose 50 mg/kg, route oral; conditions: in vivo
# Procedure, shortened: (§3)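 Non-infected male Swiss outbred mice received single oral gavage doses of 20, 50 and 100 mg/kg. […] Full-scan LC-MS was run on selected plasma samples to identify metabolites.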
# Mus musculus [9] = assay: AUC (0 to 7.5 hrs) in Swiss mouse at 100 mg/kg, po; format: ADME, organism-based, Plasma; parameters: time < 7.5 hr, dose 100 mg/kg, route oral; conditions: in vivo; procedure, shortened: as §3
# Mus musculus [10] = assay: AUC (0 to 7.5 hrs) in Swiss mouse at 20 mg/kg, po; format: ADME, organism-based, Plasma; parameters: time < 7.5 hr, dose 20 mg/kg, route oral; conditions: in vivo; procedure, shortened: as §3
# [11] = Apparent half life in Swiss mouse at 20 to 100 mg/kg, po; format: ADME, organism-based; parameters: dose 20-100 mg/kg, route oral; conditions: in vivo, read-out: t1/2(app) (converted); procedure, shortened: as §3
# Mus musculus [12] = assay: Toxicity in Swiss mouse at 20 to 100 mg/kg, po; format: organism-based; parameters: dose 20-100 mg/kg, route oral; conditions: in vivo; procedure, shortened: as §3
# [13] = Tmax in Swiss mouse at 20 to 100 mg/kg, po; format: ADME, organism-based; parameters: dose 20-100 mg/kg, route oral; conditions: in vivo; procedure, shortened: as §3
# CYP3A4/5 = CYP3A4/5 (Homo sapiens, UniProt P08684+P20815); assay: Inhibition of CYP3A4/5 in human liver microsomes assessed as reduction in testosterone-beta-hydroxylation; format: ADME, Microsome; conditions: probe testosterone
# Procedure, shortened: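 CYP3A4 inhibition measured as inhibition of testosterone β-hydroxylation, reported as IC50 (µM).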
# [14] = Kinetic solubility of the compound at pH 6.5 phosphate buffer by nephelometric analysis; format: physicochemical; conditions: read-out: Kinetic_solubility
# Procedure, shortened: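 Kinetic solubility in phosphate buffer at pH 6.5, determined by nephelometry and reported in µg/mL.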
# [15] = Selectivity index, ratio of IC50 for rat L6 cells to IC50 for Trypanosoma cruzi Tulahuen TcVI extracellular trypomastigotes forms; format: toxicity, cell-based; conditions: read-out: Ratio IC50
# Procedure, shortened: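 Ratio of the L6 myoblast cytotoxicity IC50 to the IC50 against β-galactosidase-expressing T. cruzi Tulahuen TcVI.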
Structure (SMILES),Activity (Trypanosoma cruzi [1]),Activity (Trypanosoma cruzi [2]),Activity (Trypanosoma cruzi [3]),Activity (Trypanosoma cruzi [4]),IC50 (L6) [nM],IC50 (Trypanosoma cruzi [5]) [nM],Activity (Trypanosoma cruzi [6]),Activity (Trypanosoma cruzi [7]),AUC (Mus musculus [8]) [µM·h],AUC (Mus musculus [9]) [µM·h],AUC (Mus musculus [10]) [µM·h],half-life [11] [min],Activity (Mus musculus [12]),Tmax [13] [min],also measured
CC[C@@H]([C@H](C)O)n1ncn(-c2ccc(N3CCN(c4ccc(OC[C@@H]5CO[C@@](Cn6cncn6)(c6ccc(F)cc6F)C5)cc4)CC3)cc2)c1=O [POSACONAZOLE],Active,Active,Active,Active,> 100000,0.7,–,–,–,–,–,–,–,–,–
CC(=O)N1CCN(C(c2ccc(Cl)cc2)c2cccnc2)CC1 (stereo not given),Active,Active,inactive,inactive,–,–,Active,inactive,–,–,–,–,–,–,–
CS(=O)(=O)N1CCN(C(c2cccnc2)c2ccc(Cl)cc2F)CC1.O=C(O)CC(O)(CC(=O)O)C(=O)O (stereo not given),–,–,–,–,–,–,–,–,60.2,43.7,7.2,126,Non-toxic,15,–
CS(=O)(=O)N1CCN(C(c2cccnc2)c2ccc(Cl)cc2F)CC1 (stereo not given) [listing 1 of 2 here],–,–,96%,95%,> 100000,35,–,73%,–,–,–,–,–,–,IC50 (CYP3A4/5): 1300 nM; solubility kinetic [14]: 12.5 µg/mL; selectivity ratio [15]: > 100
CC(=O)N1CCN(C(c2ccc(Cl)cc2)c2cccnc2)CC1.O=C(O)CC(O)(CC(=O)O)C(=O)O (stereo not given),–,–,–,–,–,–,–,–,6.2,9.4,2.3,102,Non-toxic,15,–
CS(=O)(=O)N1CCN(C(c2cccnc2)c2ccc(Cl)cc2F)CC1 (stereo not given) [listing 2 of 2 here],Active,Active,–,–,–,–,Active,–,–,–,–,–,–,–,–
